Results as given in ChEMBL document CHEMBL1811802, “Synthesis and significant cytostatic activity of 7-hetaryl-7-deazaadenosines” (J Med Chem, 2011).
Blank lines part the entries; values can stand above or below the compound they belong to.

What was measured:
[1] = tested on: BT-549; experiment: Cytostatic activity against human BT549 cells after 5 days by SRB assay; type: functional; details: BT-549, 120 h
In short: (§1)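 Cells seeded per line density, overnight at 37 °C; day-zero plate TCA-fixed. 5-fold serial dilutions added, 5-day incubation; TCA fixation, 0.057% SRB in 1% acetic acid 30 min, dye dissolved in 10 mM Tris pH 10.5, A500. Growth relative to day-zero and untreated; GIC50 from sigmoidal dose–response fit; mean of two independent experiments.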

[2] = tested on: HCT-15; experiment: Cytostatic activity against human HCT15 cells after 5 days by SRB assay; type: functional; details: HCT-15, 120 h; in short: as §1
[3] = Cytostatic activity against human Hs578 cells after 5 days by SRB assay; type: functional; details: Hs578, 120 h; in short: as §1
[4] = tested on: HCT-116; experiment: Cytostatic activity against human HCT116 cells after 5 days by SRB assay; type: functional; details: HCT-116, 120 h; in short: as §1
[5] = tested on: NCI-H23; experiment: Cytostatic activity against human NCI-H23 cells after 5 days by SRB assay; type: functional; details: NCI-H23, 120 h; in short: as §1
[6] = tested on: A549; experiment: Cytostatic activity against human A549 cells after 5 days by SRB assay; type: functional; details: A549, 120 h; in short: as §1
[7] = tested on: MT4; experiment: Cytostatic activity against human MT4 cells after 5 days by SRB assay; type: functional; details: MT4, 120 h
[8] = tested on: DU-145; experiment: Cytostatic activity against human DU145 cells after 5 days by SRB assay; type: functional; details: DU-145, 120 h; in short: as §1
[9] = tested on: PC-3; experiment: Cytostatic activity against human PC3 cells after 5 days by SRB assay; type: functional; details: PC-3, 120 h; in short: as §1
[10] = tested on: MDA-MB-231; experiment: Cytotoxicity against human MDA-MB-231 cells after 3 days by MTT assay; type: functional, cell-based; details: MDA-MB-231, 72 h
[11] = Cytotoxicity against human U87MG cells after 3 days by MTT assay; type: functional, cell-based, U-87MG ATCC; details: U-87 MG, 72 h
[12] = tested on: EL4; experiment: Cytotoxicity against mouse EL4 cells after 3 days by MTT assay; type: functional, cell-based; details: EL4, 72 h
[13] = tested on: BJ; experiment: Cytotoxicity against human BJ cells after 3 days by MTT assay; type: cell-based; details: 72 h
[14] = tested on: HeLa; experiment: Cytotoxicity against human HeLa cells after 3 days by MTT assay; type: functional, cell-based; details: 72 h
[15] = tested on: HPAC; experiment: Cytotoxicity against human HPAC cells after 3 days by MTT assay; type: functional, cell-based; details: 72 h
[16] = target: Adenosine kinase (Homo sapiens, UniProt P55263); experiment: Inhibition of human ADK using [3H]-adenosine by scintillation counting
[17] = tested on: PC-3; experiment: Cytotoxicity against human PC3 cells after 3 days by MTT assay; type: functional, cell-based; details: PC-3, 72 h
[18] = tested on: MCF7; experiment: Cytotoxicity against human MCF7 cells after 3 days by MTT assay; type: functional, cell-based; details: MCF7, 72 h
[19] = tested on: CT26; experiment: Cytotoxicity against mouse CT26 cells after 3 days by MTT assay; type: functional, cell-based; details: CT26, 72 h
[20] = Cytotoxicity against human CEM-DNR-bulk cells after 3 days by MTT assay; type: functional, cell-based; details: 72 h
[21] = tested on: CCRF-CEM; experiment: Cytotoxicity against human CCRF-CEM cells after 3 days by XTT assay; type: functional, cell-based; details: 72 h
In short: (§2)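 Suspension-grown cell lines, 3-day compound incubation; viability read by XTT metabolic assay; IC50 averaged from four independent experiments.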

[22] = tested on: SK-OV-3; experiment: Cytotoxicity against human SKOV3 cells after 3 days by MTT assay; type: functional, cell-based; details: SK-OV-3, 72 h
[23] = tested on: C6; experiment: Cytotoxicity against rat C6 cells after 3 days by MTT assay; type: functional, cell-based; details: C6, 72 h
[24] = tested on: HT-29; experiment: Cytotoxicity against human HT-29 cells after 3 days by MTT assay; type: functional, cell-based; details: HT-29, 72 h
[25] = Cytotoxicity against human MES-SA cells after 3 days by MTT assay; type: functional, cell-based; details: 72 h
[26] = Cytotoxicity against human HeLaS3 cells after 3 days by XTT assay; type: functional, cell-based; details: HeLa S3, 72 h; in short: as §2
[27] = tested on: K562; experiment: Cytotoxicity against human K562 cells after 3 days by MTT assay; type: functional, cell-based; details: K562, 72 h
[28] = tested on: L1210; experiment: Cytotoxicity against mouse L1210 cells after 3 days by MTT assay; type: functional, cell-based; details: L1210, 72 h
[29] = Cytotoxicity against human NCI-H146 cells after 3 days by MTT assay; type: functional, cell-based; details: NCI-H146, 72 h
[30] = Cytotoxicity against mouse P388D1 cells after 3 days by MTT assay; type: functional, cell-based; details: P388D1, 72 h
[31] = tested on: K562; experiment: Cytotoxicity against human paclitaxel resistant K562 cells after 3 days by MTT assay; type: functional, cell-based; details: K562, 72 h
[32] = tested on: HL-60; experiment: Cytotoxicity against human HL60 cells after 3 days by XTT assay; type: functional, cell-based; details: HL-60, 72 h; in short: as §2
[33] = tested on: BV-173; experiment: Cytotoxicity against human BV173 cells after 3 days by MTT assay; type: functional, cell-based; details: BV-173, 72 h
[34] = tested on: LNCaP; experiment: Cytotoxicity against human LNCAP cells after 3 days by MTT assay; type: functional, cell-based; details: 72 h
[35] = tested on: SK-N-AS; experiment: Cytotoxicity against human SK-N-AS cells after 3 days by MTT assay; type: functional, cell-based; details: 72 h
[36] = tested on: BT-549; experiment: Cytotoxicity against human BT549 cells after 3 days by MTT assay; type: functional, cell-based; details: BT-549, 72 h
[37] = tested on: SK-MEL-2; experiment: Cytotoxicity against human SK-MEL-2 cells after 3 days by MTT assay; type: functional, cell-based; details: SK-MEL-2, 72 h
[38] = Inhibition of RNA polymerase 2 in human HeLaScribe nuclear extracts after 1 hr
In short: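 HeLaScribe nuclear extract transcription with CMV(+) template DNA, 3 mM MgCl2, 400 μM CTP/GTP/UTP, 25 μM [33P]ATP. Inhibitor preincubated 5 min at 30 °C, then 1 h at 30 °C. Products run on 6% urea–polyacrylamide gel; full-length transcript quantified; IC50 is 50% product decrease.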

Adenosine kinase, sequence (P55263 whole entry): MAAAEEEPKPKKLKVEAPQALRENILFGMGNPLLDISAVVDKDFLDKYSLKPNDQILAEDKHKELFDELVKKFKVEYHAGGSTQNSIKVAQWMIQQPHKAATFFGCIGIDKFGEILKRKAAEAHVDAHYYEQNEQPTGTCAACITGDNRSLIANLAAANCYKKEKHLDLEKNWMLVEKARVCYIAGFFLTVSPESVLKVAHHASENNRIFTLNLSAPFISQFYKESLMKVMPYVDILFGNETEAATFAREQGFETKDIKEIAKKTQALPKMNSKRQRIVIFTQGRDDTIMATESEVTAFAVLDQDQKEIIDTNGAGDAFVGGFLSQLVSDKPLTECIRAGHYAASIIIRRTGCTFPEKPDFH

GI50 [1]: 65 nM
GI50 [2]: 180 nM
GI50 [4]: 106 nM
GI50 [5]: 40 nM
GI50 [6]: 86 nM
GI50 [8]: 125 nM
GI50 [9]: 63 nM
Compound: Nc1nc(Cl)nc2c1ncn2[C@@H]1O[C@H](CO)[C@@H](O)[C@@H]1F [CLOFARABINE]
GI50 [3]: 1240 nM
GI50 [7]: 51 nM

GI50 [1]: 8 nM
IC50 [16]: > 5000 nM
GI50 [4]: 5.9 nM
GI50 [5]: 33 nM
GI50 [6]: 5.3 nM
GI50 [9]: 29 nM
Compound: Nc1ncnc2c1c(-c1cc[nH]c1)cn2[C@@H]1O[C@H](CO)[C@@H](O)[C@H]1O
IC50 [10]: 27 nM
IC50 [11]: > 10000 nM
IC50 [12]: 9420 nM
IC50 [13]: 6090 nM
IC50 [14]: 40 nM
IC50 [15]: 68 nM
IC50 [17]: > 10000 nM
IC50 [18]: 6310 nM
IC50 [19]: 17 nM
GI50 [3]: 4.4 nM
IC50 [20]: 8 nM
IC50 [21]: 110 nM
IC50 [22]: > 10000 nM
IC50 [23]: 3680 nM
IC50 [24]: 4050 nM
IC50 [25]: 81 nM
IC50 [26]: 70 nM
IC50 [27]: 33 nM
GI50 [7]: 24 nM
IC50 [28]: 84 nM
IC50 [29]: > 10000 nM
IC50 [30]: 10 nM
IC50 [31]: 9 nM
IC50 [32]: 840 nM
IC50 [33]: 4 nM
IC50 [34]: 21 nM
IC50 [35]: > 10000 nM
IC50 [36]: 6 nM
IC50 [37]: 8710 nM

Compound: Nc1ccn([C@@H]2O[C@H](CO)[C@@H](O)C2(F)F)c(=O)n1 [GEMCITABINE]
IC50 [10]: 245 nM
IC50 [11]: 1490 nM
IC50 [12]: 7 nM
IC50 [13]: 9880 nM
IC50 [14]: 4120 nM
IC50 [15]: 73 nM
IC50 [18]: 149 nM
IC50 [19]: 6 nM
IC50 [20]: 22 nM
IC50 [22]: > 10000 nM
IC50 [23]: 504 nM
IC50 [24]: 1530 nM
IC50 [25]: 5 nM
IC50 [27]: 718 nM
IC50 [28]: 7 nM
IC50 [29]: 2780 nM
IC50 [30]: 19 nM
IC50 [31]: 6 nM
IC50 [33]: 1 nM
IC50 [34]: 512 nM
IC50 [35]: 1100 nM
IC50 [36]: 8 nM
IC50 [37]: 7110 nM

IC50 ([38]; read-out: IC50): > 400000 nM
Compound: Nc1ncnc2c1c(-c1ccoc1)cn2[C@@H]1O[C@H](COP(=O)(O)OP(=O)(O)OP(=O)(O)O)[C@@H](O)[C@H]1O

Compound: Nc1ncnc2c1ccn2[C@@H]1O[C@H](CO)[C@@H](O)[C@H]1O [TUBERCIDIN]
GI50 [2]: 11 nM
GI50 [3]: 98 nM
GI50 [4]: 1 nM
GI50 [5]: 11 nM
GI50 [6]: 1 nM
GI50 [7]: 21 nM
GI50 [8]: 18 nM
GI50 [9]: 48 nM

Compound: CC[C@H](C)[C@@H]1NC(=O)CNC(=O)[C@@H]2Cc3c([nH]c4cc(O)ccc34)[S+]([O-])C[C@@H](NC(=O)CNC1=O)C(=O)N[C@@H](CC(N)=O)C(=O)N1C[C@H](O)C[C@H]1C(=O)N[C@@H]([C@@H](C)[C@@H](O)CO)C(=O)N2 (stereo partly drawn) [alpha-Amanitin]
IC50 [38]: 2.2 ng/mL

IC50 [16]: > 2000 nM
GI50 [2]: 544 nM
GI50 [4]: 633 nM
GI50 [5]: 856 nM
GI50 [6]: 701 nM
GI50 [8]: 152 nM
GI50 [9]: 1110 nM
Compound: COc1ccc(-c2cn([C@@H]3O[C@H](CO)[C@@H](O)[C@H]3O)c3ncnc(N)c23)cc1
GI50 [3]: 811 nM
IC50 [21]: > 10000 nM
IC50 [26]: > 10000 nM
GI50 [7]: 4300 nM
IC50 [32]: > 10000 nM
